Assay results from publication PMC4629852 (Nature chemical biology, 2015).

Tests used:
ERRα [1] = target: T1, ERRα (Homo sapiens, UniProt P11474); assay: ERRα degradation in MCF-7 cells by immunoblotting; type: cell-based
T1 sequence (P11474 1-423): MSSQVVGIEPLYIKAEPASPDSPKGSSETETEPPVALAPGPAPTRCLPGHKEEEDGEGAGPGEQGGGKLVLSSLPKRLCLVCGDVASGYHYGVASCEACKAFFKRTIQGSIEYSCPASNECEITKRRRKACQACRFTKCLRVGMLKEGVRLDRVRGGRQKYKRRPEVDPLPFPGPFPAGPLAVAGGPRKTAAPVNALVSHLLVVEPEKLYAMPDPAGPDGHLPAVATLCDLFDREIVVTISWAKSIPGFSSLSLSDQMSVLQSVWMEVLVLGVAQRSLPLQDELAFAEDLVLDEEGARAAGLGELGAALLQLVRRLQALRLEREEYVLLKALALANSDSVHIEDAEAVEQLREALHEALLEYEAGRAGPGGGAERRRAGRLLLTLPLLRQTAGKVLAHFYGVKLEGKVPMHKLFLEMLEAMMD
Method in brief: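 MCF7 cells were grown in DMEM/F12 + 10% FBS at 37 °C, 5% CO₂. They were seeded at 70% confluency, attached overnight, then treated with test compound for 8 h. An optional 1 h pretreatment with 1 μM epoxomicin preceded compound. Lysates were BCA-normalised, run on 4–12% gels, transferred to PVDF, milk-blocked and probed overnight with anti-ERRα.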

HIF1α = assay: ODD-luciferase assay of HIF1α processing by VHL; type: cell-based
ERRα [2] = target: T1, ERRα; assay: Expression proteomics in MCF-7 cells; type: cell-based; conditions: MCF-7, 100 nM and 500 nM, 4, 8 or 24 h
Method in brief: (§1)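 MCF-7 cells were plated 1 day before treatment at 1 × 10⁶ cells/well in MEM + 10% FBS + 1% NEAA + sodium pyruvate. They were treated in biological duplicate for the indicated times, scraped into ice-cold PBS and lysed in 2% SDS (95 °C, 3 min). Benzonase digestion followed (37 °C, 1.5 h), then BCA. Proteins were reduced with DTT, alkylated with iodoacetamide, gel-separated, trypsin-digested and quantified by LC-MS/MS.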

BCR = target: T2, BCR (Homo sapiens, UniProt P11274); assay: Expression proteomics in MCF-7 cells; type: cell-based; conditions: MCF-7, 500 nM, prolonged incubation, P < 0.05
T2 sequence (P11274 1-1271): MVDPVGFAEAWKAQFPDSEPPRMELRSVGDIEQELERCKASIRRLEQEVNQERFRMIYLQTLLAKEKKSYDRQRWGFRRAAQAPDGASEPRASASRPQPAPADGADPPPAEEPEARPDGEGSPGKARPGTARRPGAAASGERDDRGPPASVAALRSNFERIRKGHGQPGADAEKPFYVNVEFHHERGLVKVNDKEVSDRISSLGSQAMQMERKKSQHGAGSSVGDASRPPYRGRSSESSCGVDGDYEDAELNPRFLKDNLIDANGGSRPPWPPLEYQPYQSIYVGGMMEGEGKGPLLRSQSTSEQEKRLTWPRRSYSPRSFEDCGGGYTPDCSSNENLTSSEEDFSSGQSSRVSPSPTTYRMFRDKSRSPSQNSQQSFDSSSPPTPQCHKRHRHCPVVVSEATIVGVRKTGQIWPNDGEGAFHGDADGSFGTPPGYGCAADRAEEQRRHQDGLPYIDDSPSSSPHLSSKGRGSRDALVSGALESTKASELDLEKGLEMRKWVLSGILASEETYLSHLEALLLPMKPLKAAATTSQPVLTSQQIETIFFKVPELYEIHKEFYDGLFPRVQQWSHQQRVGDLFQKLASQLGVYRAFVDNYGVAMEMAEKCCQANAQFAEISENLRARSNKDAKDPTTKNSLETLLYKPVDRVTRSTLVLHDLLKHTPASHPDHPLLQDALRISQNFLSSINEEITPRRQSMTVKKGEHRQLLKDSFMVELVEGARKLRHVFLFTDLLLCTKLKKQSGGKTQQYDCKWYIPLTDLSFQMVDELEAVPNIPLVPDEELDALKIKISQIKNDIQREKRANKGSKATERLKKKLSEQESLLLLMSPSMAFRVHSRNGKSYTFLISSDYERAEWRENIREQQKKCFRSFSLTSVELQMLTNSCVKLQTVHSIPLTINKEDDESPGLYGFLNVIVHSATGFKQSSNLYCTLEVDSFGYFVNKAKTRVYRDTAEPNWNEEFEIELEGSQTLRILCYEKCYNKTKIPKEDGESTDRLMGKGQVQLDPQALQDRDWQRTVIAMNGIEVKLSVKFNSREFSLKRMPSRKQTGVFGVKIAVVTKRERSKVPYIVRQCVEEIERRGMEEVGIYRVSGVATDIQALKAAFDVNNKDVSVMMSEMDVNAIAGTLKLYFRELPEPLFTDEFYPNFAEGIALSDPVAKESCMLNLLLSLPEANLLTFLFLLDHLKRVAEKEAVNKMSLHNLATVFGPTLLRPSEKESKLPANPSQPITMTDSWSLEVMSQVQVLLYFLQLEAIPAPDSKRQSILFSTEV
Method in brief: as §1

ERRα [3] = target: T3, ERRα (Mus musculus, UniProt O08580); assay: In vivo ERRα knockdown in mouse tissues, western blotting; conditions: mice, 100 mg/kg i.p. every 8 h, four doses, ~5 h after last dose, vs vehicle
T3 sequence (O08580 1-422): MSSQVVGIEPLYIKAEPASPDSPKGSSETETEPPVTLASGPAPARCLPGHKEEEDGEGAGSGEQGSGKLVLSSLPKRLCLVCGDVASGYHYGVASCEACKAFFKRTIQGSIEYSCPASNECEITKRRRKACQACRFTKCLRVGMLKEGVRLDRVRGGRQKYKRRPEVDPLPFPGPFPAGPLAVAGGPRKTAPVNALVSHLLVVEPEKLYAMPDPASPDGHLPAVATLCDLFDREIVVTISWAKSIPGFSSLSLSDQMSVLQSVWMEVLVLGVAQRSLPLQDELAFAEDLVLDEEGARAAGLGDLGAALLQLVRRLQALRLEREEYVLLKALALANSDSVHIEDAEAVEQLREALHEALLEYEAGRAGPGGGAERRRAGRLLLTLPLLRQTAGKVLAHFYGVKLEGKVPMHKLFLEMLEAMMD

ERRα [4] = target: T1, ERRα; assay: In vivo ERRα knockdown in MDA-MB-231 tumor xenografts in mice, western blotting; conditions: 100 mg/kg i.p. every 8 h, four doses, ~5 h after last dose, vs vehicle
VHL complex = VHL complex (Homo sapiens, UniProt P40337); assay: Competitive binding fluorescence polarization vs HIF1α-derived peptide
RIPK2 [5] = target: T4, RIPK2 (Homo sapiens, UniProt O43353); assay: RIPK2 degradation in THP-1 monocytes by immunoblotting; type: cell-based
Method in brief: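 THP-1 cells were cultured in RPMI 1640 + 10% FBS at 37 °C, 5% CO₂. Cells (5 × 10⁶) were treated with a dose range for 16 h, or at 30 nM for a time course. Options were a 1 h pretreatment with 1 μM epoxomicin, or washout after 4 h with PBS washes and fresh medium. RIPK2 was detected by western blot.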

THP-1 cells = assay: Cellular toxicity; type: cell-based, human; conditions: any concentration, Supplementary Fig. 7
[6] = target: VHL-RIPK2 ternary complex (Homo sapiens, UniProt O43353+P40337); type: binding; conditions: THP-1 lysate
Method in brief: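 THP-1 lysate in Tris/glycerol/MgCl₂/NaCl/vanadate/0.008% NP40 buffer was adjusted to 5 mg ml⁻¹. Lysate (10 mg protein) was incubated with compound at 3, 30 or 300 nM, or DMSO, for 2 h at 4 °C. It was then captured for 2 h at 4 °C on anti-VHL or IgG1κ control agarose beads. Eluates were analysed by immunoblot and LC-MS, as log₂ fold changes over replicates (≥2 unique peptides).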

RIPK2 [7] = target: RIPK2 (Homo sapiens, UniProt O43353+P40337); assay: In vitro ubiquitination in reconstituted E1-E2-VHL cascade; type: biochemical
Method in brief: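 Three-stage reaction at room temperature. First, RIPK2 (500 nM final) was autophosphorylated with [³²P]γ-ATP for 10 min in Tris/KCl/Mg/Mn/DTT buffer, pH 7.5. Ubiquitination buffer (2 mM ATP) was then added with VHL (250 nM final) and test compound at various concentrations. Separately, UbE1 (25 nM), Ubc4 (250 nM) and ubiquitin (116 μM) were precharged. The mixtures were combined and quenched over time. ³²P was converted to moles of RIPK2 (five phosphopeptides) and compared with moles of compound.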

MAPKAPK3 [8] = target: T5, MAPKAPK3 (Homo sapiens, UniProt Q16644); assay: Kinobeads competition binding; conditions: below the limit of detection
RIPK2 [9] = target: T4, RIPK2; assay: Expression proteomics in THP-1 cells; type: cell-based; conditions: THP-1, 30 nM, 6, 18 and 24 h
MAPKAPK3 [10] = target: T5, MAPKAPK3; assay: Expression proteomics in THP-1 cells; type: cell-based; conditions: THP-1, 30 nM; of ~7,000 proteins only RIPK2 and MAPKAPK3
Method in brief: (§2)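 THP-1 cells were seeded at 3 × 10⁶ cells/well in RPMI1640 + 10% heat-inactivated FBS. They were exposed to 30 nM test compound for 6, 18 or 24 h; the 18 h arm was run in biological duplicate. Cells were collected on ice, washed twice in cold PBS, snap-frozen and SDS-lysed. Proteins were reduced, alkylated, gel-separated, trypsin-digested and quantified proteome-wide by LC-MS/MS.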

RIPK3, ABL and TESK = assay: Expression proteomics in THP-1 cells; type: cell-based, human; conditions: THP-1, 30 nM
Method in brief: as §2

COc1cc(/C=C2\SC(=O)N(CCOCCC(=O)N[C@H](C(=O)N3C[C@H](O)C[C@H]3C(=O)NCc3ccc(-c4scnc4C)cc3)C(C)(C)C)C2=O)ccc1Oc1ccc(C#N)cc1C(F)(F)F [PROTAC_ERRα]
decrease in normalized ERRα levels (ERRα [1]; MCF-7, 1 h pretreatment with 1 μM epoxomicin): 5% | maximal level of degradation (Dmax) (ERRα [1]; MCF-7 cells, 8 h): 86% | stabilization of HIF1α (ODD-luciferase) (HIF1α; concentrations up to 30 μM): did not stabilize HIF1α | ERRα levels (ERRα [2]): decreased levels of ERRα | BCR levels (BCR): downregulated | reduction of ERRα levels in heart (ERRα [3]): approximately 44% | reduction of ERRα levels in kidney (ERRα [3]): approximately 44% | reduction of ERRα levels in MDA-MB-231 tumors (ERRα [4]): ~39%

COc1cc(/C=C2\SC(=O)N(CCOCCC(=O)N[C@H](C(=O)N3C[C@@H](O)C[C@H]3C(=O)NCc3ccc(-c4scnc4C)cc3)C(C)(C)C)C2=O)ccc1Oc1ccc(C#N)cc1C(F)(F)F [PROTAC_ERRα_epi]
reduction of ERRα protein levels (ERRα [1]; MCF-7, at concentrations at which the active PROTAC reduced ERRα levels by 50%): ~ 20%

Cc1ncsc1-c1ccc(CNC(=O)[C@@H]2C[C@@H](O)CN2C(=O)[C@@H](NC(=O)COCCOCCOCCOCCOc2cc3nccc(Nc4ccc5scnc5c4)c3cc2S(=O)(=O)C(C)(C)C)C(C)(C)C)cc1 [PROTAC_RIPK2]
IC50 (VHL complex; competition with HIF1α-derived peptide for VHL complex): 660 nM | window between RIPK2 degradation and modulation of endogenous VHL function (RIPK2 [5]; RIPK2 degradation vs ODD-luciferase): > 1,000 fold | earliest time at which RIPK2 degradation was observed (RIPK2 [5]; THP-1, 30 nM): 1 h | time at which RIPK2 degradation was nearly complete (RIPK2 [5]; THP-1, 30 nM): 4 h | time for protein levels to recover to pre-treatment levels after removal (RIPK2 [5]; THP-1, 4 h pretreatment with 30 nM, washout): ≤ 24 h | RIPK2 protein levels at high concentration (hook effect) (RIPK2 [5]; THP-1, 16 h, 30 μM): returning to basal levels | Dmax (RIPK2 [5]; THP-1, 16 h, at concentrations of 10 nM and higher): > 95% | stabilization of HIF1α (ODD-luciferase) (HIF1α; 30 μM): modest stabilization of HIF1α | effect on ODD-luciferase levels (HIF1α; concentrations up to 3 μM): no effect | cellular toxicity (THP-1 cells): No cellular toxicity | co-recruitment of RIPK2 over background ([6]; 30 nM): up to 16 fold | change of RIPK2 enrichment ([6]; 300 nM versus 30 nM): reduced by two-fold | stoichiometry (modified RIPK2 to PROTAC) (RIPK2 [7]; 2.0 pmol PROTAC, final time point): 2.0 | modified RIPK2 (RIPK2 [7]; 2.0 pmol PROTAC, final time point (35 min), 500 nM RIPK2): 4.0 pmol | Kd (MAPKAPK3 [8]): > 3000 nM | RIPK2 levels (RIPK2 [9]): induced the degradation of RIPK2 from 6 h onwards | MAPKAPK3 levels (MAPKAPK3 [10]): significantly degraded | levels of other kinases bound (RIPK3, ABL and TESK) (RIPK3, ABL and TESK): not degraded

Cc1ncsc1-c1ccc(CNC(=O)[C@H]2C[C@H](O)CN2C(=O)[C@@H](NC(=O)COCCOCCOCCOCCOc2cc3nccc(Nc4ccc5scnc5c4)c3cc2S(=O)(=O)C(C)(C)C)C(C)(C)C)cc1 [PROTAC_RIPK2_epi]
binding to VHL (VHL complex; concentrations up to 10 μM): no binding to VHL | degradation of RIPK2 (RIPK2 [5]; THP-1 cells, Supplementary Fig. 6f): no degradation of RIPK2 | enrichment of RIPK2 in VHL immunoprecipitate [6]: did not influence the immune-captured proteins or enrich RIPK2 levels | ubiquitination of RIPK2 (RIPK2 [7]; any concentration (50, 100, 200 nM), up to 35 min): unable to induce ubiquitination | RIPK2 levels (RIPK2 [9]): neither the PROTAC_RIPK2_epi nor the RIPK2 ligand affected RIPK2 levels
